The values below come from ChEMBL document CHEMBL2380254, “Optimization of tocotrienols as antiproliferative and antimigratory leads” (Eur J Med Chem, 2013).

The GI50 is the concentration at which growth is held to half of that of the control. Read a high GI50 as lower sensitivity of the cells.

Holding throughout (format): functional
A short description of experiment [1]: Growth inhibition of human NCI-ADR-RES cells assessed as cell growth at 10 uM after 48 hrs by sulforhodamine B assay. Particulars: read-out: Activity. In a few lines: (§1)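 Single-dose NCI-60 screen: adherent cells in RPMI 1640 with 5% FBS were exposed to 10 µM for 48 h at 37 °C after a 24 h preincubation. They were fixed in situ with cold TCA (10% final), stained with 0.4% SRB in 1% acetic acid, solubilized in 10 mM Tris base, and read at 515 nm. Percent growth was taken relative to time-zero and control plates.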

Experiment [2] relates to UACC-257. Nature of the experiment: Growth inhibition of human UACC257 cells assessed as cell growth at 10 uM after 48 hrs by sulforhodamine B assay. The conditions noted are these: UACC-257, 48 h, read-out: Activity. In a few lines:
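Single-dose NCI-60 test at 10 µM. Cells were grown in RPMI 1640 with 5% FBS and 2 mM L-glutamine, preincubated 24 h, with T0 plates TCA-fixed. Exposure was 48 h at 37 °C, 5% CO2. Cells were fixed with cold TCA (final 10%, 4 °C, 60 min), stained with SRB and read at 515 nm. Percent growth was taken relative to T0 and untreated control; negative values denote cell kill.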

In experiment [3] the test system is M14. The experiment can be described thus: Growth inhibition of human M14 cells assessed as cell growth at 10 uM after 48 hrs by sulforhodamine B assay. Particulars: M14, 48 h, read-out: Activity. In a few lines: (§2)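 NCI-60 single-dose screen at 10 µM: cells in RPMI 1640 with 5% FBS, preincubated 24 h, then exposed 48 h at 37 °C. TCA fixation (16% final for suspension cells), SRB staining, absorbance 515 nm. Percent growth relative to time-zero and untreated control plates; negative values indicate cell kill.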

For experiment [4], the system named is HCT-116. The experiment can be described thus: Growth inhibition of human HCT116 cells assessed as cell growth at 10 uM after 48 hrs by sulforhodamine B assay. The conditions noted are these: HCT-116, 48 h, read-out: Activity. In a few lines:
as §2

Experiment [5] relates to NCI-H522. The experiment can be described thus: Growth inhibition of human NCI-H522 cells assessed as cell growth at 10 uM after 48 hrs by sulforhodamine B assay. The conditions noted are these: NCI-H522, 48 h, read-out: Activity. In a few lines:
as §1
(The SRB assay estimates cell density from bound dye.)

The test system of experiment [6] is NCI-H23. Nature of the experiment: Growth inhibition of human NCI-H23 cells assessed as cell growth at 10 uM after 48 hrs by sulforhodamine B assay. The conditions noted are these: NCI-H23, 48 h, read-out: Activity. The method in brief: as §1
Experiment [7] has as its system NCI-H226. The experiment can be described thus: Growth inhibition of human NCI-H226 cells assessed as cell growth at 10 uM after 48 hrs by sulforhodamine B assay. Particulars: NCI-H226, 48 h, read-out: Activity. In a few lines: as §1
Experiment [8] concerns HOP-92. The experiment can be described thus: Growth inhibition of human HOP92 cells assessed as cell growth at 10 uM after 48 hrs by sulforhodamine B assay. The conditions noted are these: HOP-92, 48 h, read-out: Activity. In a few lines:
as §2

Experiment [9] relates to SR. Nature of the experiment: Growth inhibition of human SR cells assessed as cell growth at 10 uM after 48 hrs by sulforhodamine B assay. Particulars: read-out: Activity. The method in brief: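 Suspension line in RPMI 1640 with 5% FBS, single 10 µM dose for 48 h. Settled cells were fixed with TCA (final 16%), then SRB-stained and read at 515 nm. Percent growth was taken versus T0 and control; negative values denote cytotoxicity.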

Experiment [10] has as its system RPMI-8226. The experiment can be described thus: Growth inhibition of human RPMI8226 cells assessed as cell growth at 10 uM after 48 hrs by sulforhodamine B assay. Particulars: RPMI-8226, 48 h, read-out: Activity. The method in brief: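 Single 10 µM dose applied to suspension cells in RPMI 1640 with 5% FBS and 2 mM L-glutamine for 48 h at 37 °C. Settled cells were fixed with 80% TCA (16% final), stained with SRB, and read at 515 nm. Percent growth was calculated against time-zero and untreated control optical densities.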

The test system of experiment [11] is T47D. Nature of the experiment: Growth inhibition of human T47D cells after 48 hrs by sulforhodamine B assay. The method in brief:
(§3)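 NCI-60 five-dose screen. Cells were grown in RPMI 1640 with 5% FBS and 2 mM L-glutamine, plated at 5000–40,000 cells/well and incubated 24 h before dosing, with T0 plates TCA-fixed. DMSO stocks were diluted to doses of […] and exposed 48 h at 37 °C, 5% CO2. Cells were fixed with cold TCA (final 10%, 60 min, 4 °C), stained with 0.4% SRB in 1% acetic acid for 10 min, solubilized in 10 mM trizma base and read at 515 nm. GI50 is where 100×(T−T0)/(C−T0)=50.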

Experiment [12] has as its system BT-549. Nature of the experiment: Growth inhibition of human BT549 cells after 48 hrs by sulforhodamine B assay. The conditions noted are these: BT-549, 48 h. In a few lines: (§4)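 NCI-60 screen: cells in RPMI 1640 with 5% FBS and 2 mM glutamine, 5000–40,000 cells/well, preincubated 24 h. Five concentrations (10-fold dilutions; 100 to 0.001 µM) applied for 48 h at 37 °C. TCA fixation, SRB stain, absorbance at 515 nm. Time-zero plates included; GI50 where 100×(T−T0)/(C−T0)=50.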

The test system of experiment [13] is TK-10. Nature of the experiment: Growth inhibition of human TK10 cells after 48 hrs by sulforhodamine B assay. Particulars: TK-10, 48 h. The method in brief: as §3
Experiment [14] relates to UO-31. The experiment can be described thus: Growth inhibition of human UO31 cells after 48 hrs by sulforhodamine B assay. Particulars: UO-31, 48 h. In a few lines:
as §3

Experiment [15] has as its system CAKI-1. The experiment can be described thus: Growth inhibition of human CAKI-1 cells after 48 hrs by sulforhodamine B assay. The conditions noted are these: CAKI-1, 48 h. The method in brief: as §4
For experiment [16], the system named is SK-MEL-2. The experiment can be described thus: Growth inhibition of human SK-MEL-2 cells after 48 hrs by sulforhodamine B assay. Particulars: SK-MEL-2, 48 h. In a few lines:
(§5)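 NCI-60 panel cells grown in RPMI 1640 with 5% FBS and 2 mM L-glutamine, seeded at 5000–40,000 cells/well and preincubated 24 h. Five 10-fold dilutions (0.001–100 µM) from DMSO stocks were added for 48 h at 37 °C. Adherent cells were fixed with cold TCA (10% final) for 60 min at 4 °C, stained with 0.4% SRB, and read at 515 nm. GI50 was set where 100×(T−T0)/(C−T0)=50.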

In experiment [17] the test system is Malme-3M. The experiment can be described thus: Growth inhibition of human MALME-3M cells after 48 hrs by sulforhodamine B assay. In a few lines:
as §5

The subject of experiment [18] is SF-295. The experiment can be described thus: Growth inhibition of human SF295 cells after 48 hrs by sulforhodamine B assay. Particulars: SF-295, 48 h. The method in brief:
as §5

Experiment [19] concerns SF-539. Nature of the experiment: Growth inhibition of human SF539 cells after 48 hrs by sulforhodamine B assay. The conditions noted are these: SF-539, 48 h. In a few lines:
as §5

Experiment [20] deals with NCI-H522. Nature of the experiment: Growth inhibition of human NCI-H522 cells after 48 hrs by sulforhodamine B assay. The conditions noted are these: NCI-H522, 48 h. In a few lines:
as §5

Experiment [21] concerns RPMI-8226. Nature of the experiment: Growth inhibition of human RPMI8226 cells after 48 hrs by sulforhodamine B assay. The conditions noted are these: RPMI-8226, 48 h. The method in brief:
(§6)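 NCI-60 suspension lines in RPMI 1640 with 5% FBS and 2 mM L-glutamine, preincubated 24 h. A five-concentration 10-fold series (0.001–100 µM) was given for 48 h at 37 °C. Settled cells were fixed with 80% TCA (16% final), stained with SRB, and read at 515 nm. GI50 was taken where 100×(T−T0)/(C−T0)=50, with T0 plates fixed at drug addition.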

Experiment [22] has as its system MOLT-4. Nature of the experiment: Growth inhibition of human MOLT4 cells after 48 hrs by sulforhodamine B assay. Particulars: MOLT-4, 48 h. In a few lines: as §6

Consider `CC(C)=CCC/C(C)=C/CC/C(C)=C/CC[C@]1(C)CCc2c3c(cc(C)c2O1)OCN(C1CCN(Cc2ccccc2)CC1)C3`, for which the growth at 10 µM in experiment [1] is 62.9%; in experiment [2], 93%; in experiment [3] it was 50.1%; in [4], -81.9%; in [5] it was -24.9%; in experiment [6], 38.7%. Besides, the growth at 10 µM is 101% in experiment [7], 37.4% in experiment [8], -35% in [9] and 14.6% in [10]. Further, the GI50 came to 2.18 µM in experiment [11]; 1.89 µM in [12]; 1.71 µM in [13]; 1.51 µM in [14]; 1.6 µM in experiment [15]; 2.3 µM in [16]. Also, the GI50 in experiment [17] worked out at 2.13 µM; in [18], 1.88 µM; in [19], 1.83 µM; in experiment [20] it was 1.81 µM; in experiment [21], 0.324 µM; in experiment [22], 0.237 µM.
With `CC(C)=CCC/C(C)=C/CC/C(C)=C/CC[C@]1(C)CCc2c3c(cc(C)c2O1)OCN(CCCCCO)C3`, the growth at 10 µM is 43.1% in experiment [1]; 83.8% in [2]; 57.9% in experiment [3]; -89.6% in experiment [4]; 4.69% in experiment [5]; 92.9% in experiment [6]. Further, the growth at 10 µM in experiment [7] is 98.4%; in experiment [8], 62.3%; in experiment [9] it was -16.9%; in experiment [10], -16.3%. Further, the GI50 in [11] worked out at 6.17 µM; in [12], 7.34 µM; in experiment [13] it was 5.98 µM; in experiment [14], 4.64 µM; in [15] it was 5.33 µM; in experiment [16], 7.47 µM. The GI50 came out at 6.9 µM in experiment [17]; 6.12 µM in experiment [18]; 6.26 µM in experiment [19]; 7.08 µM in [20]; 9.91 µM in experiment [21]; 5.87 µM in experiment [22].
